Measurements as given in ChEMBL document CHEMBL1123950, “N-(Retinoyl)amino acids. Synthesis and chemopreventive activity in vitro” (1988).
pEC50: −log10 of the molar value.

How the values were obtained:
Cricetinae gen. sp. [1] = test: Cultures with mild degree of squamous metaplasia at a conc of 10e-9 M; assay type: functional, Cricetulus griseus
Method in brief: (§1)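 Tracheas from 29-31-day-old hamsters fed a vitamin A free diet; cultured in serum-free CMRL 1066 (insulin 1.0 μg/mL, hydrocortisone hemisuccinate 0.1 μg/mL, glutamine 2 mM, Garamycin 50 μg/mL), 50% O2/45% N2/5% CO2, rocked, 36 °C. Retinoid-free 3 days, then retinoid in DMSO (final 0.1%) for 7 days; medium and gas changed three times. Formalin-fixed day 10; squamous metaplasia graded: mild 2-10%, marked 10-40%, severe >40%.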

Cricetinae gen. sp. [2] = test: Cultures with mild degree of squamous metaplasia at a conc of 10e-8 M; assay type: functional, Cricetulus griseus; method in brief: as §1
Cricetinae gen. sp. [3] = test: Cultures with minimal degree of squamous metaplasia at a conc of 10e-10 M; assay type: functional, Cricetulus griseus; method in brief: as §1
Cricetinae gen. sp. [4] = test: Cultures with no evidence of squamous metaplasia at a conc of 10e-11 M; assay type: functional, Cricetulus griseus; method in brief: as §1
Cricetinae gen. sp. [5] = test: Cultures with marked degree of squamous metaplasia at a conc of 10e-8 M; assay type: functional, Cricetulus griseus; method in brief: as §1
Cricetinae gen. sp. [6] = test: Cultures with no evidence of squamous metaplasia at a conc of 10e-10 M; assay type: functional, Cricetulus griseus; method in brief: as §1
Cricetinae gen. sp. [7] = test: Cultures with minimal degree of squamous metaplasia at a conc of 10e-8 M; assay type: functional, Cricetulus griseus; method in brief: as §1
Cricetinae gen. sp. [8] = test: Cultures with minimal degree of squamous metaplasia at a conc of 10e-11 M; assay type: functional, Cricetulus griseus; method in brief: as §1
Cricetinae gen. sp. [9] = test: Cultures with marked degree of squamous metaplasia at a conc of 10e-9 M; assay type: functional, Cricetulus griseus; method in brief: as §1
Cricetinae gen. sp. [10] = test: Cultures with severe degree of squamous metaplasia at a conc of 10e-11 M; assay type: functional, Cricetulus griseus; method in brief: as §1
Cricetinae gen. sp. [11] = test: Cultures with severe degree of squamous metaplasia at a conc of 10e-10 M; assay type: functional, Cricetulus griseus; method in brief: as §1
Cricetinae gen. sp. [12] = test: Cultures with mild degree of squamous metaplasia at a conc of 10e-10 M; assay type: functional, Cricetulus griseus; method in brief: as §1
Cricetinae gen. sp. [13] = test: Cultures with severe degree of squamous metaplasia at a conc of 10e-9 M; assay type: functional, Cricetulus griseus; method in brief: as §1
Cricetinae gen. sp. [14] = test: Cultures with marked degree of squamous metaplasia at a conc of 10e-11 M; assay type: functional; method in brief: as §1
Cricetinae gen. sp. [15] = test: Cultures with mild degree of squamous metaplasia at a conc of 10e-11 M; assay type: functional, Cricetulus griseus; method in brief: as §1
Cricetinae gen. sp. [16] = test: Cultures with no evidence of squamous metaplasia at a conc of 10e-9 M; assay type: functional, Cricetulus griseus; method in brief: as §1
Cricetinae gen. sp. [17] = test: Cultures with severe degree of squamous metaplasia at a conc of 10e-8 M; assay type: functional, Cricetulus griseus; method in brief: as §1
Cricetinae gen. sp. [18] = test: Cultures with no evidence of squamous metaplasia at a conc of 10e-8; assay type: functional, Cricetulus griseus; method in brief: as §1
Cricetinae gen. sp. [19] = test: Cultures with marked degree of squamous metaplasia at a conc of 10e-10 M; assay type: functional, Cricetulus griseus; method in brief: as §1
Cricetinae gen. sp. [20] = test: Reversal of keratinization in vitamin A deficient hamster trachea culture at a conc of 10e-8 M; assay type: functional, Cricetulus griseus; conditions: read-out: ED50 (the source's name)
Method in brief: (§2)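 Tracheas from 29-31-day-old hamsters kept on a vitamin A free diet, cultured in serum-free CMRL 1066 (insulin 1.0 μg/mL, hydrocortisone hemisuccinate 0.1 μg/mL, glutamine 2 mM, Garamycin 50 μg/mL), 50% O2/45% N2/5% CO2, rocked at 36 °C. Retinoid-free for 3 days, then retinoid in DMSO (0.1% final) for 7 days. Fixed in formalin; squamous metaplasia graded mild 2-10%, marked 10-40%, severe >40%.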

Cricetinae gen. sp. [21] = test: Cultures with minimal degree of squamous metaplasia at a conc of 10e-9 M; assay type: functional, Cricetulus griseus; method in brief: as §1
Cricetinae gen. sp. [22] = test: Reversal of keratinization in vitamin A deficient hamster trachea culture at a concentration of 10e-8 M; assay type: functional, Cricetulus griseus; conditions: read-out: ED50 (the source's name); method in brief: as §2
Cricetinae gen. sp. [23] = test: Cultures with severe degree of squamous metaplasia at a concentration of 10e-9 M; assay type: functional, Cricetulus griseus; method in brief: as §2
Cricetinae gen. sp. [24] = test: Cultures with severe degree of squamous metaplasia at a concentration of 10e-11 M; assay type: functional, Cricetulus griseus; method in brief: as §2
Cricetinae gen. sp. [25] = test: Cultures with mild degree of squamous metaplasia at a concentration of 10e-8 M; assay type: functional, Cricetulus griseus; method in brief: as §1
Cricetinae gen. sp. [26] = test: Cultures with minimal degree of squamous metaplasia at a concentration of 10e-8 M; assay type: functional, Cricetulus griseus; method in brief: as §1
Cricetinae gen. sp. [27] = test: Cultures with marked degree of squamous metaplasia at a concentration of 10e-11 M; assay type: functional, Cricetulus griseus; method in brief: as §1
Cricetinae gen. sp. [28] = test: Cultures with no evidence of squamous metaplasia at a concentration of 10e-10 M; assay type: functional, Cricetulus griseus; method in brief: as §1
Cricetinae gen. sp. [29] = test: Cultures with marked degree of squamous metaplasia at a concentration of 10e-8 M; assay type: functional, Cricetulus griseus; method in brief: as §1
Cricetinae gen. sp. [30] = test: Cultures with no evidence of squamous metaplasia at a concentration of 10e-8 M; assay type: functional, Cricetulus griseus; method in brief: as §1
Cricetinae gen. sp. [31] = test: Cultures with mild degree of squamous metaplasia at a concentration of 10e-9 M; assay type: functional, Cricetulus griseus; method in brief: as §1
Cricetinae gen. sp. [32] = test: Cultures with minimal degree of squamous metaplasia at a concentration of 10e-11 M; assay type: functional, Cricetulus griseus; method in brief: as §1
Cricetinae gen. sp. [33] = test: Cultures with minimal degree of squamous metaplasia at a concentration of 10e-10 M; assay type: functional, Cricetulus griseus; method in brief: as §1
Cricetinae gen. sp. [34] = test: Cultures with no evidence of squamous metaplasia at a concentration of 10e-9 M; assay type: functional, Cricetulus griseus; method in brief: as §1
Cricetinae gen. sp. [35] = test: Cultures with no evidence of squamous metaplasia at a concentration of 10e-11 M; assay type: functional, Cricetulus griseus; method in brief: as §1
Cricetinae gen. sp. [36] = test: Cultures with mild degree of squamous metaplasia at a concentration of 10e-11 M; assay type: functional, Cricetulus griseus; method in brief: as §1
Cricetinae gen. sp. [37] = test: Cultures with severe degree of squamous metaplasia at a concentration of 10e-8 M; assay type: functional, Cricetulus griseus; method in brief: as §2
Cricetinae gen. sp. [38] = test: Cultures with mild degree of squamous metaplasia at a concentration of 10e-10 M; assay type: functional, Cricetulus griseus; method in brief: as §1
Cricetinae gen. sp. [39] = test: Cultures with severe degree of squamous metaplasia at a concentration of 10e-10 M; assay type: functional, Cricetulus griseus; method in brief: as §2
Cricetinae gen. sp. [40] = test: Cultures with marked degree of squamous metaplasia at a concentration of 10e-10 M; assay type: functional, Cricetulus griseus; method in brief: as §1
Cricetinae gen. sp. [41] = test: Cultures with marked degree of squamous metaplasia at a concentration of 10e-9 M; assay type: functional, Cricetulus griseus; method in brief: as §1
Cricetinae gen. sp. [42] = test: Cultures with minimal degree of squamous metaplasia at a concentration of 10e-9 M; assay type: functional, Cricetulus griseus; method in brief: as §1

SMILES: CC1=C(/C=C/C(C)=C/C=C/C(C)=C/C(=O)NC(C)C(=O)O)C(C)(C)CCC1 (configuration not stated)
- Culture (Cricetinae gen. sp. [1]): 14%
- Culture (Cricetinae gen. sp. [2]): 0%
- Culture (Cricetinae gen. sp. [3]): 0%
- Culture (Cricetinae gen. sp. [4]): 0%
- Culture (Cricetinae gen. sp. [5]): 0%
- Culture (Cricetinae gen. sp. [6]): 14%
- Culture (Cricetinae gen. sp. [7]): 0%
- Culture (Cricetinae gen. sp. [8]): 0%
- Culture (Cricetinae gen. sp. [9]): 0%
- Culture (Cricetinae gen. sp. [10]): 14%
- Culture (Cricetinae gen. sp. [11]): 14%
- Culture (Cricetinae gen. sp. [12]): 14%
- Culture (Cricetinae gen. sp. [13]): 14%
- Culture (Cricetinae gen. sp. [14]): 57%
- Culture (Cricetinae gen. sp. [15]): 29%
- Culture (Cricetinae gen. sp. [16]): 72%
- Culture (Cricetinae gen. sp. [17]): 0%
- Culture (Cricetinae gen. sp. [18]): 100%
- Culture (Cricetinae gen. sp. [19]): 58%
- pEC50 (Cricetinae gen. sp. [20]): 9.40
- Culture (Cricetinae gen. sp. [21]): 0%

SMILES: CC1=C(/C=C/C(C)=C/C=C/C(C)=C/C(=O)NC(Cc2ccccc2)C(=O)O)C(C)(C)CCC1 (configuration not stated)
- pEC50 (Cricetinae gen. sp. [22]): 9.30
- Culture (Cricetinae gen. sp. [23]): 0%
- Culture (Cricetinae gen. sp. [24]): 0%
- Culture (Cricetinae gen. sp. [25]): 29%
- Culture (Cricetinae gen. sp. [26]): 0%
- Culture (Cricetinae gen. sp. [27]): 72%
- Culture (Cricetinae gen. sp. [28]): 43%
- Culture (Cricetinae gen. sp. [29]): 0%
- Culture (Cricetinae gen. sp. [30]): 71%
- Culture (Cricetinae gen. sp. [31]): 0%
- Culture (Cricetinae gen. sp. [32]): 0%
- Culture (Cricetinae gen. sp. [33]): 0%
- Culture (Cricetinae gen. sp. [34]): 57%
- Culture (Cricetinae gen. sp. [35]): 14%
- Culture (Cricetinae gen. sp. [36]): 14%
- Culture (Cricetinae gen. sp. [37]): 0%
- Culture (Cricetinae gen. sp. [38]): 29%
- Culture (Cricetinae gen. sp. [39]): 14%
- Culture (Cricetinae gen. sp. [40]): 14%
- Culture (Cricetinae gen. sp. [41]): 43%
- Culture (Cricetinae gen. sp. [42]): 0%
